Experimental data reported in ChEMBL document CHEMBL5352422, “Development of l-Dopa-containing diketopiperazines as blood-brain barrier shuttle” (Eur J Med Chem, 2022).
Converted amounts (≈) assume the structure as drawn.

Experiments:
[1] = Partition coefficient, logP of the compound by HPLC-UV analysis; assay type: physicochemical; settings: octanol/water
[2] = Stability of the compound in phosphate buffer assessed as chemical hydrolysis by measuring half life at pH 7.4; assay type: physicochemical
Method in brief: (§1)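 Chemical hydrolysis at 37 °C in hydrochloric acid buffer pH 1.2 or phosphate buffer pH 7.4. Remaining compound followed by HPLC with UV detection. t1/2 and k_obs are means of three experiments ± SD.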

[3] = Effective permeability of compound at 500 uM incubated for 18 hrs by […] method; assay type: ADME; settings: read-out: Peff
Method in brief: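 PAMPA-BBB: donor contained compound at 500 µM final in PBS pH 7.4 with 20% v/v MeOH. Incubated 18 h. Donor and acceptor concentrations measured by HPLC; effective permeability Pe (cm/s) calculated.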

[4] = Genotoxicity in human Lymphocyte assessed as micronuclei formation measured per 1000 cells at 100 nM incubated for 72 hrs giemsa staining based analysis (reference value: 4.5 to 17.9); assay type: toxicity, cell-based; settings: 0.1 µM
Method in brief: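 Human whole-blood lymphocyte cultures with phytohemagglutinin, incubated with compound for 72 h at 37 °C. Cytochalasin B added at 44 h. Cells fixed in ice-cold methanol/acetic acid 1:1, cytospun, Giemsa-stained. At least 1000 binucleated lymphocytes per concentration scored for micronuclei by one observer.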

[5] = Induction of DNA damage in Primary human whole blood cell assessed as total DNA damage score at 100 nM incubated for 24 hrs by Comet assay (reference value: 35.4 to 77.9); assay type: functional
[6] = Solubility of the compound in water by HPLC-UV analysis; assay type: physicochemical
[7] = Stability in human plasma assessed as half life by HPLC method; assay type: ADME, cell-free
Method in brief: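 Stock added to 37 °C human plasma diluted with 0.02 M phosphate buffer pH 7.4 to 80% plasma. Aliquots taken over time were quenched with 0.01 M HCl in methanol, centrifuged 5 min at 5000 g, and supernatant analyzed by HPLC-UV. t1/2 and k_obs are means of three experiments ± SD.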

[8] = Stability of the compound in stimulated intestinal fluid at 10 mg/ml pancreatin by measuring half life measured upto 180 mins by HPLC analysis; assay type: ADME; settings: simulated intestinal fluid with pancreatin
Method in brief: (§2)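 USP simulated intestinal fluid containing pancreatin, in a 37 °C shaking water bath. Samples at 0, 60, 120 and 180 min were quenched with ice-cold acetonitrile containing 0.5% formic acid, centrifuged at 4 °C for 10 min, filtered and analyzed by HPLC. Means of three experiments ± SD.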

[9] = Cytotoxicity against rat Cerebral cortex cell at 10 to 500 nM incubated for 24 hrs by MTT assay; assay type: toxicity, cell-based; settings: cerebral cortex neuron, 0.5 µM, dose 10-500 nM
Method in brief: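 Primary cultures (rat fetal cortical neurons; human whole-blood cultures with phytohemagglutinin) exposed to aqueous compound at 10–500 nM for 24 h at 37 °C. Then incubated with 0.7 mg/mL MTT for 30 min at 37 °C, formazan extracted with isopropanol/formic acid 95:5, read at 560 nm. Control formazan = 100% viability. Mitomycin C 10^-7 M as positive control; n = 4.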

[10] = Stability of the compound in hydrochloric acid buffer assessed as chemical hydrolysis by measuring half life at pH 1.2; assay type: physicochemical; method in brief: as §1
[11] = Antioxidant activity against Primary human whole blood cell assessed as H2O2 equivalent of total oxidative stress at 10 nM incubated for 24 hrs (0.6 to 1.9 micromolequiv/L); assay type: functional
[12] = Stability of the compound in stimulated intestinal fluid at 10 mg/ml pancreatin by measuring observed rate constant measured upto 180 mins by HPLC analysis; assay type: ADME; settings: simulated gi fluid, 3 h; method in brief: as §2
[13] = Induction of DNA damage in rat Cerebral cortex cell assessed as total DNA damage score at 100 nM incubated for 24 hrs by Comet assay (reference value: 36.8 to 89.2); assay type: functional, Cerebral cortex neuron
[14] = Antioxidant activity against rat Cerebral cortex cell assessed as trolox equivalent of total antioxidant capacity at 100 nM incubated for 24 hrs (14.7 to 27.5 mmolequiv/L ); assay type: functional, Cerebral cortex neuron
[15] = Antioxidant activity against rat Cerebral cortex cell assessed as trolox equivalent of total antioxidant capacity at 10 nM incubated for 24 hrs (14.7 to 27.5 mmolequiv/L ); assay type: functional, Cerebral cortex neuron
[16] = Genotoxicity in human Lymphocyte assessed as sister chromatid exchange measured per cells at 500 nM incubated for 72 hrs giemsa staining based fluorescence method (reference value: 6.6 to 14.3); assay type: toxicity, cell-based; settings: 0.5 µM
[17] = Genotoxicity in human Lymphocyte assessed as sister chromatid exchange measured per cells at 10 nM incubated for 72 hrs giemsa staining based fluorescence method (reference value: 6.6 to 14.3); assay type: toxicity, cell-based; settings: 0.01 µM
[18] = Antioxidant activity against rat Cerebral cortex cell assessed as H2O2 equivalent of total oxidative stress at 250 nM incubated for 24 hrs (0.7 to 2.3 micromolequiv/L); assay type: functional, Cerebral cortex neuron
[19] = Antioxidant activity against Primary human whole blood cell assessed as trolox equivalent of total antioxidant capacity at 100 nM incubated for 24 hrs (19.3 to 32.5 mmolequiv/L ); assay type: functional
[20] = Antioxidant activity against Primary human whole blood cell assessed as H2O2 equivalent of total oxidative stress at 100 nM incubated for 24 hrs (0.6 to 1.9 micromolequiv/L); assay type: functional
[21] = Stability of the compound in stimulated gastric fluid at 40 mg/ml pepsin by measuring observed rate constant measured upto 60 mins by HPLC analysis; assay type: ADME; settings: simulated gi fluid, 1 h
Method in brief: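 USP simulated gastric fluid containing pepsin, preheated, in a 37 °C shaking water bath. Samples at 0, 15, 30 and 60 min were deproteinized with ice-cold acetonitrile containing 0.5% formic acid, centrifuged at 4 °C, filtered and analyzed by HPLC. Means of three experiments.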

[22] = Antioxidant activity against Primary human whole blood cell assessed as trolox equivalent of total antioxidant capacity at 250 nM incubated for 24 hrs (19.3 to 32.5 mmolequiv/L ); assay type: functional
[23] = Genotoxicity in human Lymphocyte assessed as sister chromatid exchange measured per cells at 100 nM incubated for 72 hrs giemsa staining based fluorescence method (reference value: 6.6 to 14.3); assay type: toxicity, cell-based; settings: 0.1 µM
[24] = Induction of DNA damage in rat Cerebral cortex cell assessed as total DNA damage score at 50 nM incubated for 24 hrs by Comet assay (reference value: 36.8 to 89.2); assay type: functional, Cerebral cortex neuron
[25] = Induction of DNA damage in rat Cerebral cortex cell assessed as 8-OH-dG adducts formation at 500 nM incubated for 24 hrs by […] (reference value: 0.14 to 1.92 pg/ml); assay type: functional, Cerebral cortex neuron
Method in brief: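 Primary rat cerebral cortex neurons from fetuses, grown in neurobasal medium with FCS on poly-D-lysine flasks and used after 8 days. Aqueous compound at 10–500 nM for 24 h at 37 °C. Untreated cultures served as negative control and MMC 10^-7 M as positive control. 8-OH-dG measured with a commercial ELISA-type kit and reported in pg/mL. Four independent experiments, mean ± SD.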

[26] = Antioxidant activity against rat Cerebral cortex cell assessed as H2O2 equivalent of total oxidative stress at 100 nM incubated for 24 hrs (0.7 to 2.3 micromolequiv/L); assay type: functional, Cerebral cortex neuron
[27] = Antioxidant activity against rat Cerebral cortex cell assessed as trolox equivalent of total antioxidant capacity at 250 nM incubated for 24 hrs (14.7 to 27.5 mmolequiv/L ); assay type: functional, Cerebral cortex neuron

| logP [1] | half-life [2] [h] | Papp at 18 h, 500 µM [3] [×10⁻⁶ cm/s] | solubility [6] [µg/mL] | half-life [7] [h] | half-life [8] [h] | half-life [10] [h] | Kobs [12] [h⁻¹] | Structure (SMILES) | Activity [4] | Activity [5] | Activity [9] | Activity [11] [umolequiv/L] | Activity [13] | Activity [14] [mmolequiv/L] | Activity [15] [mmolequiv/L] | Activity [16] | Activity [17] | Activity [18] [umolequiv/L] | Activity [19] [mmolequiv/L] | Activity [20] [umolequiv/L] | other results |
| --- | --- | --- | --- | --- | --- | --- | --- | --- | --- | --- | --- | --- | --- | --- | --- | --- | --- | --- | --- | --- | --- |
| 0.35 | 47.5 | 4.88 | 630 (≈ 1560 µM) | 2.09 | 3.51 | 134 | 0.198 | C#CCSC[C@H]1NC(=O)[C@H](Cc2ccc(OC(C)=O)c(OC(C)=O)c2)NC1=O | 4.9 | 35.6 | Non-Toxic | 0.6 | 37.8 | 15.2 | 14.7 | 6.9 | 6.5 | 0.6 | 19.5 | 0.6 | Kobs [21]: 0.012 h⁻¹; Activity [22]: 19.8 mmolequiv/L; Activity [23]: 6.6; Activity [24]: 37.2; Activity [25]: 0.15 pg/mL; Activity [26]: 0.6 umolequiv/L; Activity [27]: 15.4 mmolequiv/L |
| 0.68 | 30.9 | 2.42 | 323 (≈ 795 µM) | 0.096 | 0.68 | 18.9 | 1.03 | C=CCSC[C@H]1NC(=O)[C@H](Cc2ccc(OC(C)=O)c(OC(C)=O)c2)NC1=O | 5 | 35.5 | Non-Toxic | 0.6 | 37.1 | 14.4 | 15.1 | 7 | 6.8 | 0.7 | 19.7 | 0.7 | Kobs [21]: 0.031 h⁻¹; Activity [22]: 18.8 mmolequiv/L; Activity [23]: 6.9; Activity [24]: 36.4; Activity [25]: 0.15 pg/mL; Activity [26]: 0.7 umolequiv/L; Activity [27]: 14.7 mmolequiv/L |
